Source: ChEMBL document CHEMBL3868602, “Novel synthetic chalcones induce apoptosis in the A549 non-small cell lung cancer cells harboring a KRAS mutation” (Bioorg Med Chem Lett, 2016)
The source made the active and inactive calls. The rule behind the calls is not given here.

Tests used:
A549 [1] = assay: Cytotoxicity against human A549 cells harboring KRAS mutant assessed as increase in apoptotic cells at 1 uM after 72 hrs by crystal violet staining based assay; assay type: functional, cell-based
Procedure, shortened: (§1)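 Cells exposed 72 h to compound or DMSO vehicle, either at 1 and 10 μM or over 0.033–10 μM dose series. Surviving cells then stained with crystal violet and absorbance read at 562 nm. Effect expressed as % dead/apoptotic cells relative to DMSO, average of triplicates; dose curves n=6, run twice, mean ± SD, giving EC50.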

[2] = (§2) Cytotoxicity against human A549 cells harboring KRAS mutant assessed as increase in apoptotic cells after 72 hrs by crystal violet staining based assay; assay type: functional, cell-based; settings: A549, 72 h; procedure, shortened: as §1
A549 [3] = assay: as §2; assay type: functional, cell-based; procedure, shortened: as §1
[4] = Cytotoxicity against human A549 cells harboring KRAS mutant assessed as apoptotic cells at 10 uM after 72 hrs by crystal violet staining based assay; assay type: functional; procedure, shortened: as §1
PC-3 = assay: Induction of apoptosis in human PC3 cells after 72 hrs by crystal violet staining based assay; assay type: functional, cell-based; procedure, shortened: as §1
A549 [5] = assay: Ratio of EC50 for human HPAC CRL2119 cells to EC50 for human A549 cells harboring KRAS mutant; assay type: functional
Procedure, shortened: (§3)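 Ratio computed from EC50 values obtained by 72 h crystal violet survival assays (absorbance 562 nm) in each cell line, divided by the A549 EC50.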

A549 [6] = assay: Ratio of EC50 for human PC3 cells to EC50 for human A549 cells harboring KRAS mutant; assay type: functional; procedure, shortened: as §3
A549 [7] = assay: Ratio of EC50 for mouse Panc02 cells to EC50 for human A549 cells harboring KRAS mutant; assay type: functional; procedure, shortened: as §3
HPAC = assay: Induction of apoptosis in human HPAC CRL2119 cells after 72 hrs by crystal violet staining based assay; assay type: functional, cell-based; procedure, shortened: as §1
Panc02 = assay: Induction of apoptosis in mouse Panc02 cells after 72 hrs by crystal violet staining based assay; assay type: functional, cell-based; procedure, shortened: as §1
[8] = Cell cycle arrest in human PC3 cells assessed as inhibition of S phase at 1 uM after 24 hrs by propidium iodide staining based flow cytometry; assay type: functional; settings: PC-3
Procedure, shortened: (§4)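 Serum-starved 24 h to block in G1/G0, then returned to FBS-containing medium with test agent at 1 μM for a further 24 h. 0.5 × 10^6 treated cells stained with propidium iodide and analysed by flow cytometry, gating G1, S, G2/M plus apoptotic and necrotic populations. n=4–5 repeats.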

[9] = Cell cycle arrest in human PC3 cells assessed as blockage of G1 phase at 1 uM after 24 hrs by propidium iodide staining based flow cytometry; assay type: functional; settings: PC-3; procedure, shortened: as §4
A549 [10] = assay: Induction of apoptosis in human A549 cells harboring KRAS mutant assessed as blockage of G2/M transition phase at 1 uM after 24 hrs by propidium iodide staining based flow cytometry; assay type: functional, cell-based; procedure, shortened: as §4
[11] = Cytotoxicity against human A549 cells harboring KRAS mutant assessed as cell death at 1 uM after 72 hrs by crystal violet staining based assay; assay type: functional
Procedure, shortened: (§5)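 Cells treated with compound or DMSO vehicle for 72 h at 0.033–10 uM, then stained with crystal violet; absorbance at 562 nm taken as live cell number. Cell death read at 1 uM relative to DMSO controls. n=6, performed twice; mean ± SD.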

Stathmin (Homo sapiens) = target: T1, Stathmin (Homo sapiens) (UniProt P16949); assay: Increase in STMN1 phosphorylation in human A549 cells harboring KRAS mutant at 1 uM after 8 hrs by Western blot analysis; assay type: cell-based
T1 sequence (whole entry): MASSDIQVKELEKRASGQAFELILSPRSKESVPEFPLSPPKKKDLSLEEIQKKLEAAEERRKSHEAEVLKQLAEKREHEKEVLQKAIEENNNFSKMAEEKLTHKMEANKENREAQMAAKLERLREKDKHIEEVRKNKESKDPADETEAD
Procedure, shortened: (§6)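 A549 cells given serum-containing medium with DMSO or 1 μM compound for 8, 24 or 48 h. Lysates immunoblotted for cyclin A2, cyclin B1, phospho-Rb, total Rb and phospho-STMN1. Two independent experiments.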

[12] = Cytotoxicity against NHBE cells assessed as decrease in cell viability at 0.01 to 10 uM after 72 hrs by crystal violet staining based assay; assay type: toxicity; settings: human; procedure, shortened: as §1
[13] = target: T2, Retinoblastoma-associated protein (Homo sapiens) (UniProt P06400); assay: Inhibition of phosphorylated retinoblastoma protein level in human A549 cells harboring KRAS mutant at 1 uM after 8 to 48 hrs by Western blot analysis; assay type: cell-based; procedure, shortened: as §6
T2 sequence (whole entry): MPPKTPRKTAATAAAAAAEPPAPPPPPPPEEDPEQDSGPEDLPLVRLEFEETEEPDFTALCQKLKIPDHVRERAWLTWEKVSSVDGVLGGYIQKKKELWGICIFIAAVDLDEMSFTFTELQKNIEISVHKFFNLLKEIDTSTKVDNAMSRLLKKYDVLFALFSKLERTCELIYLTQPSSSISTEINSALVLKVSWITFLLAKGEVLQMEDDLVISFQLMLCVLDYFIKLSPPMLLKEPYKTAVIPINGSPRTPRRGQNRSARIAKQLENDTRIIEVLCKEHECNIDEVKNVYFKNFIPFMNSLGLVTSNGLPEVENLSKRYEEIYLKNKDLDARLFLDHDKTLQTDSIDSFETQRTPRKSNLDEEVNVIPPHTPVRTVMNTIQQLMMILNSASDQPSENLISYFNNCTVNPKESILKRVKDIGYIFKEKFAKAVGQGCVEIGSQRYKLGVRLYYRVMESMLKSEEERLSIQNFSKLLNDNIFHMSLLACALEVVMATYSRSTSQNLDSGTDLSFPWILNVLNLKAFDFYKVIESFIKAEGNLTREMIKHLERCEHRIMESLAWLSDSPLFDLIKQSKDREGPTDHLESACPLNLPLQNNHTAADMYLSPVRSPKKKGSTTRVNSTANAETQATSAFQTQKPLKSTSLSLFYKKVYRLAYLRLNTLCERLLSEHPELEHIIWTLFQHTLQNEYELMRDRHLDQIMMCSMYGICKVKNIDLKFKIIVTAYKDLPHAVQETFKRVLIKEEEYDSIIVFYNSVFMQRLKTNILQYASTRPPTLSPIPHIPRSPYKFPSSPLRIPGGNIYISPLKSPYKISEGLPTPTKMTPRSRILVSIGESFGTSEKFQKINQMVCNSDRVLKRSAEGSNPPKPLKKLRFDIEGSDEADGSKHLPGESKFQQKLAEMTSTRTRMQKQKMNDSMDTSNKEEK

[14] = Therapeutic index, ratio of EC50 for NHBE cells to EC50 for human A549 cells harboring KRAS mutant; assay type: cell-based; settings: NHBE cells versus A549 cells harboring KRAS mutant, read-out: Ratio EC50; procedure, shortened: as §3
[15] = Cytotoxicity against human PC3 cells assessed as cell death at 1 uM after 72 hrs by crystal violet staining based assay; assay type: functional, PC-3; procedure, shortened: as §5
A549 [16] = assay: Suppression of cyclin A2 level in human A549 cells harboring KRAS mutant at 1 uM after 8 to 48 hrs by Western blot analysis; assay type: functional, cell-based; procedure, shortened: as §6
[17] = Effect on cell cycle in NHBE cells at 1 uM after 24 hrs by propidium iodide staining based flow cytometry; settings: human; procedure, shortened: as §4
[18] = Cytotoxicity against mouse Panc02 cells assessed as cell death at 1 uM after 72 hrs by crystal violet staining based assay; assay type: functional; procedure, shortened: as §5
[19] = Cytotoxicity against human HPAC CRL2119 cells assessed as cell death at 1 uM after 72 hrs by crystal violet staining based assay; assay type: functional; procedure, shortened: as §5

| SMILES | Activity (A549 [1]) | EC50 [2] | Activity (A549 [3]) | other results |
| --- | --- | --- | --- | --- |
| Cn1ccc2cc(/C=C3\CCc4ccccc4C3=O)ccc21 | Active | 0.47 µM | Dose-dependent effect |  |
| CC(C)(C)OC(=O)n1ccc2cc(/C=C3\CCc4ccccc4C3=O)ccc21 |  |  | Dose-dependent effect |  |
| Cn1ccc2cc(/C=C3\CCc4ccc(Br)cc4C3=O)ccc21 |  |  | Dose-dependent effect | Activity [4]: 21% |
| Cn1ccc2ccc(/C=C3\CCc4ccccc4C3=O)cc21 | Active | 0.47 µM | Dose-dependent effect |  |
| CCn1ccc2cc(/C=C3\CCc4cc(OC)c(OC)cc4C3=O)ccc21 |  |  | Dose-dependent effect | Activity [4]: 19% |
| O=C1/C(=C/c2ccc3[nH]ccc3c2)CCc2ccc(F)cc21 | Active | 0.27 µM | Dose-dependent effect |  |
| COc1cc2c(cc1OC)C(=O)/C(=C/c1ccc3ccn(C)c3c1)CC2 | Active | 10 µM | Dose-dependent effect |  |
| COc1ccc2c(c1)C(=O)/C(=C/c1ccc3c(ccn3C)c1)CC2 | Active | 3 µM | Dose-dependent effect |  |
| O=C1/C(=C/c2ccc3c(ccn3Cc3ccccc3)c2)CCc2ccc(F)cc21 |  |  | Dose-dependent effect |  |
| CCn1ccc2cc(/C=C3\CCc4ccc(Br)cc4C3=O)ccc21 |  |  | Dose-dependent effect |  |
| O=C1/C(=C/c2ccc3[nH]ccc3c2)CCc2ccccc21 | Active | 1.13 µM | Dose-dependent effect |  |
| Cn1ccc2cc(/C=C3\CCc4ccc(F)cc4C3=O)ccc21 | Active | 0.2 µM | Dose-dependent effect |  |
| Cn1ccc2ccc(/C=C3\CCc4ccc(Br)cc4C3=O)cc21 |  |  | Dose-dependent effect | Activity [4]: 26% |
| CCn1ccc2cc(/C=C3\CCc4ccc(F)cc4C3=O)ccc21 | Active | 0.11 µM | Dose-dependent effect | Activity (PC-3): Dose-dependent effect; EC50 (PC-3; PC-3, 72 h): 0.45 µM; Ratio EC50 (A549 [5]): 2.8; Ratio EC50 (A549 [6]): >4; Ratio EC50 (A549 [7]): >4; Activity (HPAC): Dose-dependent effect; EC50 (HPAC): 0.31 µM; Activity (Panc02): Dose-dependent effect; EC50 (Panc02; Panc02, 72 h): 0.59 µM |
| CC(C)(C)OC(=O)n1ccc2cc(/C=C3\CCc4ccc(F)cc4C3=O)ccc21 |  |  | Dose-dependent effect |  |
| COc1ccc2c(c1)C(=O)/C(=C/c1ccc3ccn(C)c3c1)CC2 | Active | 5.8 µM | Dose-dependent effect |  |
| CCn1ccc2cc(/C=C3\CCc4ccccc4C3=O)ccc21 | Active | 0.46 µM | Dose-dependent effect |  |
| O=C1/C(=C/c2ccc3[nH]ccc3c2)CCc2ccc(Br)cc21 |  |  | Dose-dependent effect | Activity [4]: 16% |
| COc1cc2c(cc1OC)C(=O)/C(=C/c1ccc3c(ccn3C)c1)CC2 |  |  | Dose-dependent effect |  |
| COc1cc(/C=C2\CCc3ccc(F)cc3C2=O)cc(OC)c1OC |  |  |  | inhibition [8]: Active; Activity [9]: Active |
| CC(=O)n1ccc2cc(/C=C3\CCc4ccc(F)cc4C3=O)ccc21 |  |  | Dose-dependent effect | Activity [4]: 28% |
| CCn1ccc2cc(/C=C3\CCc4ccc(OC)cc4C3=O)ccc21 | Active | 3 µM | Dose-dependent effect |  |
| COc1ccc2c(c1)C(=O)/C(=C/c1ccc3[nH]ccc3c1)CC2 | Active | 0.55 µM | Dose-dependent effect | Activity (A549 [10]): Active; Activity [11]: 80%; Activity (Stathmin (Homo sapiens)): Active; Activity [12]: Non-Toxic; inhibition [13]: Active; selectivity ratio [14]: > 18; Activity [15]: <40%; Activity (A549 [16]): Active; Activity [17]: Non-Toxic; Activity [18]: <40%; Activity [19]: <40% |
